Results reported in ChEMBL document CHEMBL1909628, “Discovery of 6-substituted indole-3-glyoxylamides as lead antiprion agents with enhanced cell line activity, improved microsomal stability and low toxicity” (Eur J Med Chem, 2011).

How the values were obtained:
[1] = (§1) Toxicity in zebrafish assessed as organism survival at 5 uM treated at 48 hrs post-fertilization measured after 3 days; assay type: organism-based, Danio rerio; settings: in vivo
In short: (§2)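 AB wild-type zebrafish embryos dechorionated with pronase at 48 hpf, 3 per well in methylene blue-free E3 medium. Dosed at 5 uM from 10 mM DMSO stocks (1% v/v DMSO). Kept at 28 °C for 72 h without food; survival scored at day 5 versus vehicle controls. Two experiments, each in triplicate.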

[2] = Cytotoxicity against mouse SMB.s15 cells at 20 uM after 5 days by MTT assay; assay type: cell-based; settings: smb.s15, 120 h
In short: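 SMB.s15 cells at 12,000 cells/well, exposed to compound for 5 days at 37 °C (DMSO stock diluted via HBSS into medium). Viability measured by MTT assay per the reagent's standard protocol.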

[3] = Toxicity in zebrafish assessed as mortality rate at 5 uM measured after 72 hrs; assay type: organism-based, Danio rerio; settings: in vivo, read-out: Activity; in short: as §2
ScN2a = assay: Cytotoxicity against mouse ScN2a cells up to 32 uM; assay type: cell-based
In short: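 ScN2a cells seeded separately in 96-well plates. Calcein cell viability assay run in parallel with the ELISA screen, up to 32 uM maximum.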

[4] = Antiprion activity against PrPsc infected in mouse SMB.s15 cells assessed as complete clearance of PrPSc after 5 days by dot blot analysis; assay type: cell-based; settings: SMB.s15, 120 h
In short: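 SMB.s15 cells (scrapie-infected, mesodermal origin) in Medium 199 with 10% newborn calf and 5% fetal calf serum, seeded at 12,000 cells/well, 24 h attachment. Compound added from DMSO stock via HBSS dilution, 5 days at 37 °C. Lysates dot-blotted, proteinase K digestion (1 h, 37 °C), guanidine thiocyanate, anti-PrP 6H4 mAb, ECL. Triplicate, PrPSc relative to DMSO-only control.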

Danio rerio = species on record: Danio rerio; assay: as §1; assay type: organism-based; settings: in vivo, 72 h, 5 µM; in short: as §2
[5] = Metabolic stability in mouse liver microsomes assessed as compound remaining after 30 mins by HPLC analysis; assay type: ADME, Microsome; settings: read-out: Stability
In short: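 Mouse liver microsomes (0.5 mg/mL stock) in 0.2 M potassium phosphate pH 7.0 with DL-isocitrate, MgCl2 and isocitrate dehydrogenase. Preincubated 5 min at 37 °C, then started with NADPH. Sampled at t=0 and after 30 min at 37 °C, quenched in ice-cold acetonitrile with internal standard. Analysed by C18 HPLC, UV at 267 nm, in triplicate.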

[6] = Antiprion activity against PrPsc infected in mouse ScN2a cells assessed as complete clearance of PrPSc after 5 days by ELISA; assay type: cell-based; settings: 120 h
In short: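 ScN2a cells (N2a infected with RML prion strain) seeded at 4×10^5 cells/well in MEM with 10% FBS, GlutaMax, geneticin. Compound added 4 h after seeding, 0.5% final DMSO, 5 days at 37 °C. Lysates captured on D18 Fab-coated ELISA plates overnight at 4 °C, HRP-D13 detection, ABTS, absorbance at 405 nm. Dose-response curves from three independent experiments.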

Row | SMILES | survival at 72 h, 5 µM [1] | Activity [2] | mortality at 72 h, 5 µM [3] | Activity (ScN2a) | EC50 [4] | Activity (Danio rerio) | remaining at 0.5 h [5] | EC50 [6]
1 | Cc1ccc(NC(=O)C(=O)c2c[nH]c3cccc(C)c23)cc1 | 100% | Non-toxic | 20% | Non-toxic | > 20000 nM | – | – | –
2 | Cc1ccc2c(C(=O)C(=O)Nc3ccccc3)c[nH]c2c1 | 100% | Non-toxic | – | Non-toxic | 44 nM | – | – | –
3 | COc1ccc(NC(=O)C(=O)c2c[nH]c3cccc(C)c23)cc1 | 100% | Non-toxic | – | Non-toxic | 2360 nM | – | – | –
4 | COc1ccc(NC(=O)C(=O)c2c[nH]c3c(C)cccc23)cc1 | 100% | Non-toxic | – | Non-toxic | 150 nM | – | – | –
5 | O=C(Nc1ccccc1)C(=O)c1c[nH]c2ccc(Cl)cc12 | – | Non-toxic | – | Non-toxic | 1630 nM | Toxic | – | –
6 | Cc1ccc(NC(=O)C(=O)c2c[nH]c3cc(Cl)ccc23)cc1 | 100% | Non-toxic | 20% | Non-toxic | 100 nM | – | 85.6% | –
7 | O=C(Nc1ccc(-n2cccc2)cc1)C(=O)c1c[nH]c2cc(Cl)ccc12 | – | Non-toxic | – | Non-toxic | 17 nM | Toxic | – | –
8 | COc1ccc(NC(=O)C(=O)c2c[nH]c3cc(Cl)ccc23)cc1 | – | Non-toxic | – | Non-toxic | 9.9 nM | Toxic | 87.3% | –
9 | Cc1ccc(NC(=O)C(=O)c2c[nH]c3c(C)cccc23)cc1 | – | Non-toxic | 20% | Non-toxic | 1400 nM | Toxic | – | –
10 | Cn1cc(C(=O)C(=O)Nc2ccc(-n3cccc3)cc2)c2ccc(Cl)cc21 | 100% | Non-toxic | – | Non-toxic | 270 nM | – | – | –
11 | Cc1ccc(NC(=O)C(=O)c2c[nH]c3c(Cl)cccc23)cc1 | 100% | Non-toxic | 20% | Non-toxic | 470 nM | – | – | 1260 nM
12 | Cc1ccc2[nH]cc(C(=O)C(=O)Nc3ccc(N4CCOCC4)cc3)c2c1 | – | Non-toxic | 20% | Non-toxic | 83 nM | Toxic | – | –
13 | Cc1ccc(NC(=O)C(=O)c2c[nH]c3cc(C#N)ccc23)cc1 | 100% | Non-toxic | 20% | Non-toxic | 10.9 nM | – | 88.2% | 26 nM
14 | O=C(Nc1ccc(-n2cccn2)cc1)C(=O)c1c[nH]c2cc(F)ccc12 | – | Non-toxic | – | Non-toxic | 1.2 nM | Toxic | – | –
15 | Cc1ccc(NC(=O)C(=O)c2c[nH]c3ccc(C)cc23)cc1 | – | Non-toxic | 20% | Non-toxic | 900 nM | Toxic | – | –
16 | Cc1cccc2[nH]cc(C(=O)C(=O)Nc3ccc(N4CCOCC4)cc3)c12 | – | Non-toxic | 20% | Non-toxic | 680 nM | Toxic | – | –
17 | O=C(Nc1ccccc1)C(=O)c1c[nH]c2cc(Cl)ccc12 | 100% | Non-toxic | – | Non-toxic | 74 nM | – | – | –
18 | COc1ccc(NC(=O)C(=O)c2c[nH]c3ccc(Cl)cc23)cc1 | – | Non-toxic | – | Non-toxic | 470 nM | Toxic | – | –
19 | O=C(Nc1ccc(N2CCOCC2)cc1)C(=O)c1c[nH]c2ccc(Cl)cc12 | – | Non-toxic | 20% | Non-toxic | 69 nM | Toxic | – | –
20 | Cc1ccc(NC(=O)C(=O)c2c[nH]c3ccc(Cl)cc23)cc1 | 100% | Non-toxic | 20% | Non-toxic | 560 nM | – | – | –

Row | SMILES | survival at 72 h, 5 µM [1] | Activity [2] | mortality at 72 h, 5 µM [3] | Activity (ScN2a) | EC50 [4] | Activity (Danio rerio) | remaining at 0.5 h [5] | EC50 [6]
21 | O=C(Nc1ccc(-n2cccc2)cc1)C(=O)c1c[nH]c2cc(F)ccc12 | 100% | Non-toxic | – | Non-toxic | 7.7 nM | – | – | –
22 | Cc1ccc(NC(=O)C(=O)c2c[nH]c3cc(C)ccc23)cc1 | 100% | Non-toxic | 20% | Non-toxic | 51 nM | – | 90.2% | –
23 | COc1ccc(NC(=O)C(=O)c2c[nH]c3cc(C)ccc23)cc1 | 100% | Non-toxic | – | Non-toxic | 12 nM | – | 89.1% | –
24 | COc1ccc(NC(=O)C(=O)c2c[nH]c3cc([N+](=O)[O-])ccc23)cc1 | – | Non-toxic | – | Non-toxic | 10.5 nM | Toxic | 90% | –
25 | Cc1ccc(NC(=O)C(=O)c2c[nH]c3cc(C(C)C)ccc23)cc1 | – | Non-toxic | 20% | Non-toxic | 610 nM | – | 82.6% | –
26 | Cc1ccc2[nH]cc(C(=O)C(=O)Nc3ccccc3)c2c1 | 100% | Non-toxic | – | Non-toxic | 11500 nM | – | – | –
27 | COc1ccc(NC(=O)C(=O)c2c[nH]c3c(Cl)cccc23)cc1 | – | Non-toxic | – | Non-toxic | 24 nM | Toxic | – | 247 nM
28 | COc1ccc(NC(=O)C(=O)c2cn(C)c3ccccc23)cc1 | – | Non-toxic | – | Non-toxic | 68 nM | Toxic | – | –
29 | O=C(Nc1ccc(N2CCOCC2)cc1)C(=O)c1c[nH]c2ccccc12 | – | Non-toxic | 20% | Non-toxic | 9 nM | Toxic | – | 65 nM
30 | COc1ccc(NC(=O)C(=O)c2c[nH]c3cc(C(C)C)ccc23)cc1 | 100% | Non-toxic | – | Non-toxic | 330 nM | – | 86.2% | –
31 | Cc1cccc2c(C(=O)C(=O)Nc3ccc(N4CCOCC4)cc3)c[nH]c12 | 100% | Non-toxic | 20% | Non-toxic | 16 nM | – | – | –
32 | COc1ccc(NC(=O)C(=O)c2c[nH]c3cc(F)ccc23)cc1 | 100% | Non-toxic | – | Non-toxic | 13 nM | – | 74.6% | –
33 | O=C(Nc1ccc(-n2cccn2)cc1)C(=O)c1c[nH]c2cc(Cl)ccc12 | 100% | Non-toxic | – | Non-toxic | 6.1 nM | – | 96.7% | 175 nM
34 | Cc1ccc(NC(=O)C(=O)c2c[nH]c3cc([N+](=O)[O-])ccc23)cc1 | 100% | Non-toxic | 20% | Non-toxic | 35 nM | – | 84.8% | –
35 | O=C(Nc1ccc(N2CCOCC2)cc1)C(=O)c1c[nH]c2cc(Cl)ccc12 | – | Non-toxic | 20% | Non-toxic | 7.3 nM | – | – | –
36 | O=C(Nc1ccc(N2CCOCC2)cc1)C(=O)c1c[nH]c2c(Cl)cccc12 | 100% | Non-toxic | 20% | Non-toxic | 7.2 nM | – | – | –
37 | COc1ccc(NC(=O)C(=O)c2cn(C)c3cc(Cl)ccc23)cc1 | – | Non-toxic | – | Non-toxic | 1630 nM | Toxic | – | –
38 | Cn1cc(C(=O)C(=O)Nc2ccc(-n3cccc3)cc2)c2ccccc21 | 100% | Non-toxic | – | Non-toxic | 170 nM | – | – | –
39 | COc1ccc(NC(=O)C(=O)c2c[nH]c3ccc(C)cc23)cc1 | 100% | Non-toxic | – | Non-toxic | 880 nM | – | – | –
